Compound activity deposited in PubChem BioAssay by Sanford-Burnham Center for Chemical Genomics.
Apaf1 activ – activators of human Apaf-1 apoptosome, primary screen, biochemical, DEVD-Rh110 fluorescence, uHTS; Apaf-1 apoptosome caspase-3 activation; active compounds read low; activity change, negative = activation, % at 20 µM; 330,000 compounds, 0.31% hits;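 active = activity change at or below -40% at 20 µM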
Target sequence (O14727 whole entry, looked up): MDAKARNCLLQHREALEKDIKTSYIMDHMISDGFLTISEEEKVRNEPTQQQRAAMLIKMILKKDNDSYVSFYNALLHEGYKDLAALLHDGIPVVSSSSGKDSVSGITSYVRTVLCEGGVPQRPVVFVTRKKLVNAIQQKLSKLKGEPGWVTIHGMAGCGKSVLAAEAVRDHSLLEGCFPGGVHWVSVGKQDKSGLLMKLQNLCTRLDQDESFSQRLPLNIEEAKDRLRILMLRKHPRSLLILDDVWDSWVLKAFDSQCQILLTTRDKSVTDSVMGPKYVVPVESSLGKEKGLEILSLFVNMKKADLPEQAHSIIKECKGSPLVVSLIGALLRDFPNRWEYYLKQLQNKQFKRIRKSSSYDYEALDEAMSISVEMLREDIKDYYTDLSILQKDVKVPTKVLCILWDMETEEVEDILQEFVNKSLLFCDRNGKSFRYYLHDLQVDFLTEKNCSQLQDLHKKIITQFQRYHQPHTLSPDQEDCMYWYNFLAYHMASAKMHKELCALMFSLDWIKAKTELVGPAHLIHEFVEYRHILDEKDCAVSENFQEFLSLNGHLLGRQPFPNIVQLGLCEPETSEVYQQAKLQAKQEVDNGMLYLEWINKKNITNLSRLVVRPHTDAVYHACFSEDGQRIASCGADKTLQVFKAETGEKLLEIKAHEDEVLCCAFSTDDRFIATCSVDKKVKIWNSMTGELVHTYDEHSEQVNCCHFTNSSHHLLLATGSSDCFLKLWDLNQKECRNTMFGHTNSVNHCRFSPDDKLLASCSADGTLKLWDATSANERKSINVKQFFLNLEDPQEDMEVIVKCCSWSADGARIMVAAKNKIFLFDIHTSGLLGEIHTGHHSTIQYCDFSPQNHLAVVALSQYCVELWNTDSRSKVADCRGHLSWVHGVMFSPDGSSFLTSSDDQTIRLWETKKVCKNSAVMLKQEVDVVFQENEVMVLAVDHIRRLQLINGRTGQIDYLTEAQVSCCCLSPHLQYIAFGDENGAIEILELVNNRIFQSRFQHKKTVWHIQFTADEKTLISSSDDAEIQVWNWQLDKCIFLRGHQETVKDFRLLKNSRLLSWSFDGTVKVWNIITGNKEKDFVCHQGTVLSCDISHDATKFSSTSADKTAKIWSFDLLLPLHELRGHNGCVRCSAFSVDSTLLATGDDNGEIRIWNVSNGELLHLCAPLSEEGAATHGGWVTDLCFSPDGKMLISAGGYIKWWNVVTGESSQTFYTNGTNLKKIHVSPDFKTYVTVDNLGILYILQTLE
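System: Reconstituted apoptosome of Apaf-1, cytochrome c, caspase-9, procaspase-3 | Reagent: dATP, cytochrome c, and (Z-DEVD)2-Rh110 caspase-3 substrate | Times: 30 min compound preincubation and 50 min reaction, both room temperature | Detection: Caspase-3-released Rh110 fluorescence, 540 nm emission, 480 nm excitation | Measure: Caspase-3 activity via Apaf-1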
Rh110 interf act – Rh110 fluorescence interference by putative Apaf-1 activators, confirmation, artefact control for Apaf-1 activator project, biochemical, 20 µM | shares compounds with Apaf1 activ | quenched caspase reaction, Ex480/Em540 | fluorescence interference (activity change), % at 20 µM, hits read low | 980 tested, under 10 active | AID 504616, 2011;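 active = mean activity change at or below -40% when tested at 20 µM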
Apaf-1 act conf – Apaf-1 activators, single-dose retest, confirmation, biochemical, fluorescence, DEVD-Rh110, 20 µM; AID 504617, 2011; 980 compounds, 5% hits; reconstituted apoptosome caspase-3 activity; active compounds read low; shares compounds with Apaf1 activ; activity change, negative = activation, % at 20 µM;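 active = mean activity change at or below -40%, meaning activation of 40% or more, at 20 µM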
Fluor interf act – fluorescence interference of Apaf-1 activator hits, dose response, artefact control for Apaf-1 activator project; EC50, µM; 55 tested, under 10 active; fluorescence interference counterscreen, Apaf-1 activator assay; AID 588592, 2011; shares compounds with Apaf1 activ; call rule not given here
* = called active by the depositor; . = no result shown; + = active, no number. A selection follows.

SMILES | Apaf1 activ | Rh110 interf act | Apaf-1 act conf | others
CCOC(=O)C1Nc2ccccc2C2C(O)C(O)CC12 (stereo not drawn) | 66 | . | .
C#CCOCCOCCOCCNc1nc(N2CCN(C(=O)CCCCCCCCCCNC(=O)[C@H](CCCCN)n3cc(C[C@@H](C)CC)nn3)CC2)nc(N2CCN(C(=O)CCCCCCCCCCNC(=O)[C@H](CCCN=C(N)N)n3cc(C[C@@H](C)CC)nn3)CC2)n1 | 55 | . | .
Cc1c(O)cccc1C(=O)N[C@@H](CSc1ccccc1)[C@H](O)CN1C[C@H]2CCCC[C@H]2C[C@H]1C(=O)NC(C)(C)C | 30 | . | .
COc1ccc(S(=O)(=O)N2CCCCCC2)cc1C(=O)N(C)Cc1c(F)cccc1Cl | 43 | . | .
COc1ccc2c(c1)Cc1sc(NC(C)=O)nc1-2 | 73 | . | .
C=CC(=O)Nc1ccc(N(C)c2ccnc(Nc3ccc(N4CCN(C)CC4)cc3)n2)cc1 | 62 | . | .
Cc1cccn2c(=O)c3cc(C(=O)NC4CCCCC4)c(=N)n(Cc4ccccc4)c3nc12 | 57 | . | .
C#CCOCCOCCOCCNc1nc(N2CCN(C(=O)CCCCCCCCCCNC(=O)[C@H](CCCCN)n3cc(C)nn3)CC2)nc(N2CCN(C(=O)CCCCCCCCCCNC(=O)[C@H](CCCN=C(N)N)n3cc(C[C@@H](C)CC)nn3)CC2)n1 | 75 | . | .
Cc1c(C(=O)N(CCc2ccccc2)Cc2ccccc2)cccc1[N+](=O)[O-] | 41 | . | .
COc1ccc(-c2c(C#Cc3ccc(N(C)C)cc3)c3ccccc3n2C)cc1 | 57 | . | .
FC(F)(F)c1cc(CCN2CCNC[C@@H]2Cc2ccccc2)cc(C(F)(F)F)c1 | 57 | . | .
COc1ccc(C(=O)NCCc2nnc3ccc(SCC(=O)NCCc4ccc(OC)c(OC)c4)nn23)cc1 | -410* | -4 | 9
O=C(O)c1cc([N+](=O)[O-])ccc1NCCc1ccccc1 | -97* | -2 | 18
Cc1cc(C)n2nc(C(=O)N3CCCC(CNS(=O)(=O)c4cccs4)C3)cc2n1 (stereo not drawn) | -394* | 4 | 13
CS(=O)c1nc(-c2ccc(Br)cc2)cc(-c2ccccc2)c1C#N (stereo not drawn) | 55 | . | .
CC(C)CCOc1ccc(C(CC(N)=O)C(=O)O)cc1 (stereo not drawn) | -41* | 13 | 15
O=C(NC1CC1)c1ccc(CS(=O)c2ccccc2)o1 (stereo not drawn) | -97* | 3 | 9
C#CCOCCOCCOCCNc1nc(N2CCN(C(=O)CCCCCCCCCCNC(=O)[C@H]([C@@H](C)CC)n3cc(CCCCN=C(N)N)nn3)CC2)nc(N2CCN(C(=O)CCCCCCCCCCNC(=O)[C@@H]([C@H](C)O)n3cc(C)nn3)CC2)n1 | 45 | . | .
CC(Cn1nnc2ccccc21)C(=O)O (stereo not drawn) | -107* | 15 | -14
Nc1ccc2nn(-c3ccccc3)nc2c1 | 93 | . | .
COc1ccc(Br)cc1C1CC(=O)N2CN(C)CSC2=C1C#N (stereo not drawn) | 42 | . | .
O=C1C2(CCCC13COC(c1ccc(O)cc1)OC3)COC(c1ccc(O)cc1)OC2 (stereo not drawn) | -127* | 4 | -60* | Fluor interf act=>100
Cc1cc(NC(=O)CSCC(=O)Nc2ccc(C)c(C)c2)no1 | 54 | . | .
O=C(N/N=C/c1ccc(-c2ccccc2[N+](=O)[O-])o1)c1cncc(Br)c1 | 81 | . | .
COn1c2c(c3c4nonc4ccc31)CCCC2 | 47 | . | . | Fluor interf act=>100
SMILES | Apaf1 activ | Rh110 interf act | Apaf-1 act conf | others
Cn1c(=O)n(C)c2cc(/C=N/NC(=O)c3cc4cc(Br)ccc4o3)ccc21 | 43 | . | .
Oc1ccccc1/C=N/Nc1cc(N2CCCC2)nc(N2CCCC2)n1 | 98 | . | .
COc1cc(OC)cc(-c2sc3ccc(OC)cc3c2C#CC2(N)CCCCC2)c1 | 67 | . | .
C#CCOCCOCCOCCNc1nc(N2CCN(C(=O)Cn3cc(CCCCN)nn3)CC2)nc(N2CCN(C(=O)[C@H](CCCCN)n3cc(CCCC)nn3)CC2)n1 | 41 | . | .
Oc1ccc(C[C@@H]2CNCCN2CCC23CC4CC(CC(C4)C2)C3)cc1 | 47 | . | .
CC(C)Oc1ccc(N2CC(C(=O)Nc3ccc(N4CCOCC4)cc3)CC2=O)cc1 (stereo not drawn) | -107* | 8 | 5
CN(C)CCCN1c2ccccc2Sc2ccc(Cl)cc21 | 42 | . | .
N#Cc1c(N(CCO)CCO)nc(N)c2c(N)nc3c(c12)CC(=O)N3Cc1cccs1 | 73 | . | .
Nc1c(C(=O)NCc2ccco2)c2nc3ccccc3nc2n1CCc1ccccc1F | 61 | . | .
O=C(NC1CC1)c1cc2ccccc2o1 | -363* | 1 | -1
COc1ccccc1/C=C/C(=O)OCC(=O)NC1CCS(=O)(=O)C1 (stereo not drawn) | -78* | -5 | 5
COC(=O)c1ccccc1-c1c2ccc(=N)cc-2oc2cc(N)ccc12 | -332* | + | -82*
Cc1ccc(S(=O)(=O)N(C)C)cc1NC(=S)Nc1cccc2ccccc12 | 93 | . | .
CCn1cc(CN2CCC(n3nccc3NC(=O)Cc3ccccc3)CC2)cn1 | -53* | 0 | 9
COc1ccc2[nH]c3c4c(ccc3c2c1)C(=O)C=CC4=O | 45 | . | .
